Measurements from different studies.
Each line is one published result; the experiments were not run side by side.
Target: Insulin receptor (INSR, Homo sapiens, UniProt P06213)

`O=C(Nc1c[nH]nc1C(=O)NC1CCNCC1)c1cc(F)cc(F)c1` gave a remaining binding of 100% (binding; competition with immobilised ligand; 1 µM).
`CNC(=O)[C@@H]1CC[C@@H](n2c(-c3ccc4cnccc4c3)nc3ccc(C(=O)NCc4cccc(C(N)=O)c4)cc32)C1` gave a remaining binding of 92% (binding; competition with immobilised ligand; 1 µM).
The remaining binding of `O=C(NCCCN1CCOCC1)c1ccc(Nc2nccc(-c3cc4ccccc4s3)n2)cc1` is reported as 95% (binding; competition with immobilised ligand; 1 µM).
`c1cnn2ncc(-c3ccnc(N4CCC45COC5)n3)c2c1` has a remaining binding of 73% (binding; 1 µM).
`CN(C)C(=O)Cn1cc(-c2nc(C3(c4ccc(-c5cnc(N)nc5)cc4)CC3)no2)cn1` gave a remaining binding of 90% (cell-free assay; competition with immobilised ligand; 1 µM).
For `C[C@@H]1CN(c2ccc3ncc(-c4ccc5[nH]nc(C6CC6)c5c4)n3n2)C[C@H](C)O1`, the remaining binding was 100% (binding; competition with immobilised ligand; 50 nM).
`CCN1CCN(Cc2ccc(C(=O)Nc3ccc(C)c(Oc4ccc5c(c4)CC(=O)N5)c3)cc2C(F)(F)F)CC1` has a remaining binding of 77% (binding; competition with immobilised ligand; 1 µM).
`COc1ncc2cc3ccccc3nc2c1C#N` has a remaining binding of 100% (cell-free assay; competition with immobilised ligand; 5 µM).
The remaining binding of `N#Cc1ccccc1CSc1nnc2c(n1)[nH]c1ccccc12` is reported as 88% (binding; competition with immobilised ligand; 10 µM).
`CN(C)c1ncc(F)c(-c2cnn3ncccc23)n1` gave a remaining binding of 81% (binding; 1 µM).
`C=CC(=O)N1CCC(C(=O)NCC(=O)N2CCN(c3nc(-c4cnc(N)nc4C(F)F)nc(N4CCOCC4)n3)CC2)CC1` has a remaining binding of 99% (binding; competition with immobilised ligand; 1 µM).
`CC(=O)N1CCC(c2ccc(C(=O)NC3=NCCN3)cc2C(F)(F)F)CC1` gave a remaining binding of 100% (cell-free assay; competition with immobilised ligand; 1 µM).
`O=C(c1ccc(Nc2ncc(Cl)c(-c3ccc(Cl)s3)n2)cc1)N1CCC(N2CCCC2)CC1` gave a remaining binding of 2.3% (binding; competition with immobilised ligand; 1 µM).
`CCS(=O)(=O)c1cc2cc(C[C@](O)(CC(C)(C)c3ccc(F)cc3C(N)=O)C(F)(F)F)[nH]c2cn1` has a remaining binding of 94% (cell-free assay; competition with immobilised ligand; 1 µM).
`FC(F)(F)Oc1cccc(-c2cnc3ccc(-c4ccncc4)nn23)c1` has a remaining binding of 88% (cell-free assay; competition with immobilised ligand; 5 µM).
`COc1ccnn2ncc(-c3ccnc(N(C)C)n3)c12` has a remaining binding of 96% (binding; 1 µM).
For `O=C(Nc1cccnn1)N1CCC(=Cc2cccc(Oc3ccc(C(F)(F)F)cn3)c2)CC1`, the remaining binding was 100% (cell-free assay; competition with immobilised ligand; 1 µM).
`N[C@H]1CCN(c2nccc(-c3cnn4ncccc34)n2)C1` has a remaining binding of 85% (binding; 1 µM).
For `CN([C@@H]1CCc2c(CC(=O)O)c3ccccc3n2C1)S(=O)(=O)c1ccc(F)cc1`, the remaining binding was 100% (cell-free assay; competition with immobilised ligand; 1 µM).
`C[C@H]1CCN(c2nccc(-c3cnn4ncccc34)n2)C1` gave a remaining binding of 69% (binding; 1 µM).
`O=C(c1ccc(Nc2ncc(Cl)c(-c3cc4ccccc4s3)n2)cc1)N1CCC(N2CCCC2)CC1` has a remaining binding of 6.1% (binding; competition with immobilised ligand; 1 µM).
With `CCC(=O)N[C@H]1CC[C@@H](C(=O)N(C)c2ccc(-c3nc4ccccc4o3)cc2)C1` the remaining binding was 91% (cell-free assay; competition with immobilised ligand; 1 µM).
With `CC1CCCN1c1nccc(-c2cnn3ncccc23)n1` (stereo not shown) the remaining binding was 86% (binding; 1 µM).
`Cn1nc(C(F)(F)F)cc1-c1cnc(N2CCc3cc(S(=O)(=O)Nc4c(F)cc(Cl)cc4F)cc(N4CCCC4=O)c32)nc1` has a remaining binding of 89% (cell-free assay; competition with immobilised ligand; 1 µM).
`CN(C)c1nccc(-c2cnc3ncccn23)n1` has a remaining binding of 70% (binding; 1 µM).
